This is an account of results in PubChem BioAssay.

Assay [1] is described as follows: Her2 expression decrease, cell viability multiplex – SKBR3 breast tumor cells, AlphaScreen, ATP viability, primary screen (AID 461;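 active = Her2 level under about 52% in both replicate screens, with viability over 70% of control, limit read from the data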;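 as to Her2 level: lower value means less Her2 protein in the cells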;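 as to viability: percent of carrier control wells set as 100% viability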). As to conditions: SKBR3 Her2 protein level, 18-24 h, measured here: SKBR3 viability, ATP luminescence, at 10 µM. (Alpha assays give light when donor and acceptor beads are brought close together.)
In assay [2] the target is Receptor tyrosine-protein kinase erbB-2 (Homo sapiens) (UniProt P04626). Described as above. As to conditions: 18-24 h, at 10 µM, stronger effect = lower value.
A short description of assay [3]: reduced viability of SK-BR-3 breast cancer cells – cell-based, 24 h, human, pilot screen (AID 572;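 active = viability at or below 10% of carrier control in both of two separate runs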;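 also: compound exposure lasted between 18 and 24 h rather than exactly 24 h; 100% = carrier-treated control wells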). The following applies: SK-BR-3 viability, CellTiter-Glo luminescence, at 10 µM, stronger effect = lower value. For orientation: In ATP-based viability assays light output follows the ATP content of the culture.
Assay [4] in a line: HUVEC growth inhibition – cell-based, human, primary screen (AID 575;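 active = viability at or below 30% in both replicate assays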;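 also: 100% = median of untreated cell wells with 0.1% DMSO on each plate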). As to conditions: HUVEC proliferation, CellTiter-Glo luminescence, 72 h; at 10 µM; stronger effect = lower value. Summed up: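 Assay system: primary human umbilical vein endothelial cells / Buffer or medium: endothelial basal medium with 2% FBS plus growth supplements / Compound dosing: one dose, 10 µM final, 0.1% DMSO / Timing: 72 h treatment at 37 °C / Signal: CTG luminescence / Benchmarks: 32 DMSO-only cell-control wells (high), 32 MePR drug-control wells (low) per plate / Plate: collagen-coated 384-well format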

The nature of assay [5]: H69AR cell proliferation blockers – human, duplicate replicates, primary screen (AID 580).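 Also: 100% = mean luminescence of untreated wells and 0% = no signal.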 The following applies: H69AR lung tumor cells viability, ATP luminescence, 72 h; at 10 µM; stronger effect = lower value.
Assay [6] in a line: MRP1 drug-resistance reversers in H69AR cells – cell-based, doxorubicin co-treatment, pilot screen (AID 601;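 active = viability loss from added drug above about 55%, and viability with drug at most 40%, in both replicates, limit read from the data, passing the limit was not always enough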). As to conditions: CellTiter-Glo, 72 h, at 10 µM; for differential viability (reversal): stronger effect = higher value.
Assay [7] can be described thus: yeast transport mutant growth inhibition pilot in 384-well plates, post-Golgi transport modulator project (AID 636; in the data active = inhibition above about 31%). As to conditions: absorbance 615 nm, about 18 h, stronger effect = higher value.
Assay [8] can be described thus: growth suppression of yeast trafficking mutant, preliminary HTS, modulators of trafficking downstream of Golgi apparatus project, 1536-format plate, OD 615 nm (AID 637; in the data active = inhibition above about 30%). As to conditions: yeast transport mutant growth, absorbance 615 nm, 18 h; stronger effect = higher value.
[9] abbreviates: H69AR cells + 2 uM doxorubicin, measured here: viability with 2 uM doxorubicin, stronger effect = lower value.
Setting [10] is: H69AR cells, compound alone cytotoxicity.

Calls of active or inactive are those of the source.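 The calls were made as follows, unless noted: active = viability at or under a set limit in both replicates, limit being median viability minus 3 SD (cut at about 48% in these data, passing the limit was not always enough); inconclusive = at or under the limit in just one replicate; inactive = at or above the limit in both replicates.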

Sequence of Receptor tyrosine-protein kinase erbB-2 (Homo sapiens) (P04626 whole entry, looked up): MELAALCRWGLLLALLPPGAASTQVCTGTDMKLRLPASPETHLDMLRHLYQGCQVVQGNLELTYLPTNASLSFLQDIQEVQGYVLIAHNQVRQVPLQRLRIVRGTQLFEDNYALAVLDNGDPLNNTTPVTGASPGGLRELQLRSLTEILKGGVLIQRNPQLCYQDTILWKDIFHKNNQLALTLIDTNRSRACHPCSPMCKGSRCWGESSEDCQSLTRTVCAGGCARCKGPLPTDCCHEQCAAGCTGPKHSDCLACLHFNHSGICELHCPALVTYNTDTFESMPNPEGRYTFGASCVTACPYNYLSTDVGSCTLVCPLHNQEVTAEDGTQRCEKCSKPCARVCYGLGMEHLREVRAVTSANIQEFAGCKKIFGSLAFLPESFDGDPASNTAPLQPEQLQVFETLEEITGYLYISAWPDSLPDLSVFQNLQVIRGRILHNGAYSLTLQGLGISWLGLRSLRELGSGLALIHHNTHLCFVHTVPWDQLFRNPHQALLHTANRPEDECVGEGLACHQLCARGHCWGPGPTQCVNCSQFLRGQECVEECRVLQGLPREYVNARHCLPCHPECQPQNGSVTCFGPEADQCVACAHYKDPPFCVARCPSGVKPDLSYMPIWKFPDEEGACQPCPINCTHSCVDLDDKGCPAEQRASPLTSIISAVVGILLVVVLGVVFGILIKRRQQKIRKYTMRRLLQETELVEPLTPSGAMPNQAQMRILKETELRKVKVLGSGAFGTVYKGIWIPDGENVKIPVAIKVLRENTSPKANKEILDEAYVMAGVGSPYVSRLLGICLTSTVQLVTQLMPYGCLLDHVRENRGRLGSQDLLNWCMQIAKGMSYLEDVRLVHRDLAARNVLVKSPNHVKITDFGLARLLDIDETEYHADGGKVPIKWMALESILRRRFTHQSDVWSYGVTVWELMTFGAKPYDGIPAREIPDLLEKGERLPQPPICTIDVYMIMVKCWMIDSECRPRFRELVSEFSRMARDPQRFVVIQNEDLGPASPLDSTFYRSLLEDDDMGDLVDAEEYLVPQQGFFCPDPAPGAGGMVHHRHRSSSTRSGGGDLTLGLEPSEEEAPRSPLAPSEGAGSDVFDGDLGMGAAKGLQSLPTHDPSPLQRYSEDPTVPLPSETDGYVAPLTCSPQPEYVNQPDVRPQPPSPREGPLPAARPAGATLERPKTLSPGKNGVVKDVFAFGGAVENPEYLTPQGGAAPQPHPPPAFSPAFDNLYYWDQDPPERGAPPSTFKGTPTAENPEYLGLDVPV

The viability is a read-out of living cells in per cent, often relative to untreated cells. As usually defined, the inhibition is the change of the read-out against control, counted positive when it falls. For `COc1cc(C2C(C#N)=C(N)Oc3cc(N)ccc32)cc(OC)c1OC` (stereo not given), the viability in assay [1] was 91.5%; in assay [3] it was 91.5% (inactive); in assay [4], 42.1% (inactive); in assay [5], 32.3% (active); in assay [6] (setting [9]) it was 61.1%; in assay [6] (setting [10]), 32.3%. The Her2 level in assay [2] was 75% (inactive). In addition, the differential viability (reversal) in assay [6] (H69AR cells + 2 uM doxorubicin) was -28.8% (inactive). In addition, the inhibition in assay [7] was -4% (inactive); in assay [8], 8.03% (inactive).

`CCOC(=O)CN1C(=O)C2(OCCCO2)c2ccccc21`: the viability was 99% in assay [1]; 99% (inactive) in assay [3]; 99.7% (inactive) in assay [4]; 101% (inactive) in assay [5]; 89.7% in assay [6] (setting [9]); 101% in assay [6] (setting [10]). The Her2 level in assay [2] is 109% (inactive). Further, the differential viability (reversal) in assay [6] (H69AR cells + 2 uM doxorubicin) was 11.1% (inactive). In addition, the inhibition in assay [7] is -7.66% (inactive); in assay [8] it was -11% (inactive).

With `CCOc1ccc2nc(SCC(=O)N3CCCCCC3)c(C#N)cc2c1`, the viability is 95% in assay [1]; 95% (inactive) in assay [3]; 87.5% (inactive) in assay [4]; 86.2% (inactive) in assay [5]; 89.4% in assay [6] (setting [9]); 86.2% in assay [6] (setting [10]). In assay [2], the Her2 level is 82.5% (inactive). Moreover, in assay [6] (H69AR cells + 2 uM doxorubicin), the differential viability (reversal) is -3.21% (inactive). Besides, the inhibition in assay [7] was -5.87% (inactive); in assay [8] it was 3.28% (inactive).

For the molecule `CC(C)COC(=O)C1[C@H]2C(=O)N(Cc3cccs3)C[C@]23C=C[C@H]1O3` (stereo not given in full), the viability in assay [1] is 102%; in assay [3], 102% (inactive); in assay [4] it was 110% (inactive); in assay [5], 91.1% (inactive); in assay [6] (setting [9]) it was 89.8%; in assay [6] (setting [10]), 91.1%. Further, in assay [2], the Her2 level was 109% (inactive). Besides, the differential viability (reversal) in assay [6] (H69AR cells + 2 uM doxorubicin) is 1.3% (inactive). Moreover, the values for the inhibition in assay [7] and in assay [8] were -4.29% (inactive) and -2.33% (inactive), respectively.

For `CCC(C)NC(=O)CC1Oc2ccc(C)cc2NC1=O` (stereo not given), the viability in assay [1] was 105%; in assay [3], 105% (inactive); in assay [4], 90.3% (inactive); in assay [5], 91.7% (inactive); in assay [6] (setting [9]), 94.2%; in assay [6] (setting [10]) it was 91.7%. Further, the Her2 level in assay [2] was 99% (inactive). The differential viability (reversal) in assay [6] (H69AR cells + 2 uM doxorubicin) was -2.57% (inactive). The results for the inhibition in assay [7] and in assay [8] were 0.13% (inactive) and -3.28% (inactive), respectively.

`Cc1cccn2c(=O)c3cc(C#N)c(=O)n(CCCN4CCOCC4)c3nc12`: the viability in assay [1] was 88.5%; in assay [3] it was 88.5% (inactive); in assay [4], 99.8% (inactive); in assay [5], 102% (inactive); in assay [6] (setting [9]), 82.2%; in assay [6] (setting [10]) it was 102%. Further, the Her2 level in assay [2] was 85% (inactive). The differential viability (reversal) in assay [6] (H69AR cells + 2 uM doxorubicin) is 20% (inactive). In addition, the values for the inhibition in assay [7] and in assay [8] were -3.51% (inactive) and 1.83% (inactive), respectively.

On to `Cc1cc(NC(=O)Cn2cnc3c(cnn3C(C)(C)C)c2=O)no1`, for which the viability is 91.5% in assay [1]; 91.5% (inactive) in assay [3]; 102% (inactive) in assay [4]; 91.9% (inactive) in assay [5]; 89.8% in assay [6] (setting [9]); 91.9% in assay [6] (setting [10]). Also, the Her2 level in assay [2] is 100% (inactive). For the same molecule, in assay [6] (H69AR cells + 2 uM doxorubicin), the differential viability (reversal) is 2.12% (inactive). Also, the inhibition in assay [7] is 0.66% (inactive); in assay [8], -5.16% (inactive).

With `CC(C)(C)c1ccc(C(=O)Nc2cnccn2)cc1`, the viability was 79.5% in assay [1]; 79.5% (inactive) in assay [3]; 98.1% (inactive) in assay [4]; 100% (inactive) in assay [5]; 81.5% in assay [6] (setting [9]); 100% in assay [6] (setting [10]). The Her2 level in assay [2] was 114% (inactive). Moreover, the differential viability (reversal) in assay [6] (H69AR cells + 2 uM doxorubicin) is 18.8% (inactive). Also, the inhibition in assay [7] was -4.87% (inactive); in assay [8] it was 0.67% (inactive).

As for `CCn1c(=O)cc(SCC(=O)Nc2cccnc2)c2ccccc21`, the viability in assay [1] was 91.5%; in assay [3], 91.5% (inactive); in assay [4], 56.5% (inactive); in assay [5], 104% (inactive); in assay [6] (setting [9]) it was 89.3%; in assay [6] (setting [10]), 104%. The Her2 level in assay [2] was 89.5% (inactive). Further, the differential viability (reversal) in assay [6] (H69AR cells + 2 uM doxorubicin) was 14.7% (inactive). Further, the inhibition in assay [7] was -1.32% (inactive); in assay [8] it was 1.43% (inactive).

Consider `CCC(C)(C)n1nnnc1C(c1ccncc1)N1CCN(c2cccc(OC)c2)CC1` (stereo not given), for which the viability was 77.5% in assay [1]; 77.5% (inactive) in assay [3]; 91.9% (inactive) in assay [4]; 85.3% (inactive) in assay [5]; 85.8% in assay [6] (setting [9]); 85.3% in assay [6] (setting [10]). The Her2 level in assay [2] is 82.5% (inactive). Besides, in assay [6] (H69AR cells + 2 uM doxorubicin), the differential viability (reversal) was -0.525% (inactive). Besides, the inhibition in assay [7] was -2.67% (inactive); in assay [8], 4.26% (inactive).

For `CCn1nc(C(=O)OCC(=O)c2cc(C)n(Cc3cccs3)c2C)c2ccccc2c1=O`, the viability in assay [1] is 93.5%; in assay [3], 93.5% (inactive); in assay [4] it was 84.1% (inactive); in assay [5], 83.6% (inactive); in assay [6] (setting [9]), 93%; in assay [6] (setting [10]), 83.6%. For the same molecule, the Her2 level in assay [2] is 93% (inactive). Also, the differential viability (reversal) in assay [6] (H69AR cells + 2 uM doxorubicin) is -9.39% (inactive). In addition, the inhibition in assay [7] was -3.2% (inactive); in assay [8] it was 26.6% (inactive).

Consider `Cc1ccc(-c2nn3c(=O)c(C)nnc3s2)cc1`, for which the viability in assay [1] was 112%; in assay [3], 112% (inactive); in assay [4] it was 112% (inactive); in assay [5] it was 104% (inactive); in assay [6] (setting [9]), 90.9%; in assay [6] (setting [10]), 104%. Also, the Her2 level in assay [2] was 112% (inactive). In assay [6] (H69AR cells + 2 uM doxorubicin), the differential viability (reversal) is 12.8% (inactive). For the same molecule, the inhibition in assay [7] is -2.97% (inactive); in assay [8], -5% (inactive).

Regarding `C(=N\n1cnnc1)/c1cccnc1`, the viability in assay [1] is 87.5%; in assay [3] it was 87.5% (inactive); in assay [4], 105% (inactive); in assay [5], 98.6% (inactive); in assay [6] (setting [9]), 88.8%; in assay [6] (setting [10]), 98.6%. Besides, in assay [2], the Her2 level was 107% (inactive). Moreover, the differential viability (reversal) in assay [6] (H69AR cells + 2 uM doxorubicin) is 9.86% (inactive). For the same molecule, the inhibition in assay [7] is 4.34% (inactive); in assay [8], 0.36% (inactive).

As for `COc1ccc(CNC(=O)COC(=O)c2n[nH]c3ccccc23)cc1OC`, the viability was 88% in assay [1]; 88% (inactive) in assay [3]; 89.7% (inactive) in assay [4]; 92.6% (inactive) in assay [5]; 84.6% in assay [6] (setting [9]); 92.6% in assay [6] (setting [10]). The Her2 level in assay [2] is 84.5% (inactive). Further, the differential viability (reversal) in assay [6] (H69AR cells + 2 uM doxorubicin) was 8.04% (inactive). Also, the inhibition in assay [7] is -7.47% (inactive); in assay [8] it was 2.38% (inactive).
